Apaf-1 inh – inhibitors of human Apaf-1 apoptosome, primary screen, biochemical, DEVD-Rh110 fluorescence, uHTS | Apoptotic protease-activating factor 1 (Homo sapiens), O14727 | reconstituted apoptosome caspase-3 activity | inhibition, % at 20 µM | actives 0.71% (n = 330,000) | AID 489030, 2010; active = inhibition of at least 40% at 20 µM;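 also: plate controls were DMSO wells for no effect and DEVD-CHO caspase inhibitor wells for full effect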
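System: Apoptosome proteins | Medium: Hepes pH 7.5 with detergent and BSA | Also added: Cytochrome c trigger plus (Z-DEVD)2-Rh110 caspase-3 substrate | Incubation: 30 min compound preincubation, 50 min activation, room temperature | Detection: Rhodamine 110 fluorescence at Ex 480/Em 540 nm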
MEKK2 mut-MEK5 – MEK5 binding signal on mutant MEKK2 PB1, primary screen, biochemical, multiplex bead flow cytometry, Alexa488-MEK5. Alexa488-MEK5 binding to MEKK2 mutant. percent response, % at 10 µM. actives 0.35% (n = 290,000). AID 1530, 2009; in the data active = percent response above about 24%, passing the limit was not always enough
UBC13 inh – UBC13 polyubiquitin chain formation inhibitors, primary screen, biochemical, TR-FRET, uHTS; inhibition, % at 20 µM; Ubiquitin-conjugating enzyme E2 N (Homo sapiens), P61088; actives 0.47% (n = 330,000); in the data active = inhibition above about 45%, passing the limit was not always enough
MEKK2wt PB1 HTS – modulators of MEK5 binding to wildtype MEKK2, primary screen, biochemical, multiplex bead flow cytometry, Alexa488-MEK5 | Mitogen-activated protein kinase kinase kinase 2 (Homo sapiens), Q9Y2U5 | Alexa488-MEK5 binding to MEKK2 WT; actives lie on both sides | binding response (% of control), % at 10 µM | actives 1.1% (n = 290,000) | AID 1531, 2009; in the data active = binding response below about 67% or above about 130%
PREPL inhibitor – PREPL enzyme inhibitors, primary screen, biochemical, fluorescence polarization | AID 2751, 2010 | Prolyl endopeptidase-like (Homo sapiens), Q4J6C6 | recombinant PREPL, fluorescence polarization activity-based probe | actives 0.68% (n = 320,000) | inhibition, % at 5.96 µM; in the data active = inhibition above about 43%;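 also: 0% = enzyme with DMSO and 100% = wells lacking enzyme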
MEKK3 PB1 HTS – modulators of MEKK3-MEK5 PB1 binding, primary screen, biochemical, wildtype MEKK3, multiplex bead flow cytometry, Alexa488-MEK5; actives 1.4% (n = 290,000); binding response (% of control), % at 10 µM; bead-based flow cytometry, Alexa488-MEK5 binding to MEKK3; actives lie on both sides; 0 = blocked by unlabeled MEK5, 100 = vehicle;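 active = binding response more than 3 SD above or below the average of its plate-row segment, actives on both sides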;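 also: Alexa488 bead fluorescence after subtracting the streptavidin-only scavenger bead signal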
MEKK2wt confirm – modulators of MEK5 binding to wildtype MEKK2, confirmation, biochemical, single concentration, multiplex bead flow cytometry. shares compounds with MEKK3 PB1 HTS. Alexa488-MEK5 binding to MEKK2 WT; actives lie on both sides. binding response (% of control), % at 10 µM. actives 2.4% (n = 5,900); in the data active = binding response below about 16% or above about 210%; inactive = in between
MEKK2mut confirm – mutant MEKK2 PB1-MEK5 binding signal retest – biochemical, single concentration, multiplex bead flow cytometry, confirmation. AID 1893, 2009. percent response, % at 10 µM. actives 2% (n = 5,900). shares compounds with MEKK3 PB1 HTS. Alexa488-MEK5 binding to MEKK2 mutant; in the data active = percent response mostly above about 71%, no sharp cut-off; inactive = mostly below about 38%;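 also: higher means compound restores mutant binding toward wildtype level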
MEKK3 confirm – MEKK3 wild-type PB1 binding to MEK5, inhibitors, confirmation, biochemical, bead multiplex flow cytometry, single concentration, wildtype. shares compounds with MEKK3 PB1 HTS. AID 1894, 2009. binding response (% of control), % at 10 µM. actives 1.8% (n = 5,900). Alexa488-MEK5 binding to MEKK3; active compounds read low;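 active = binding response below 72% of control, or above a set upper limit, though filed actives all read lower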;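 also: 100% = DMSO only wells and 0% = binding blocked by excess unlabeled MEK5; lower values mean stronger disruption of MEK5 binding to MEKK3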
Active calls of the source: *; i = inactive; . = no result shown; [ ] = remark or other dose. In the library only some 3.1% were active in any assay of this set; here they are far more common.

SMILES	Apaf-1 inh	MEKK2 mut-MEK5	UBC13 inh	MEKK2wt PB1 HTS	PREPL inhibitor	MEKK3 PB1 HTS	MEKK2wt confirm	MEKK2mut confirm	MEKK3 confirm
COc1ccccc1CCNC(=O)CC1C(=O)NCCN1CCCc1ccccc1 (centres undefined)	24	26*	3	138*	10	109	113	6	101
COc1ccc2nc(C)cc(N3CCC(C(N)=O)CC3)c2c1	1	9	-13	104	0	105	.	.	.
CCCn1c(CNC(=O)Cc2ccccc2)nc2ccccc21	7	-10	-5	38*[inhibitor]	4	32*[inhibitor]	102	2	101
CC(=O)c1cc2c(cc1NS(=O)(=O)c1ccccc1Br)OCO2	6	10	1	103	-6	100	.	.	.
Cc1ccc(C(=O)CSc2ncnc3sc4c(c23)CCCC4)cc1	3	-22	8	-7.0*[inhibitor]	8	0.0*[inhibitor]	99	-3	99
CCN1CCN(c2ccc(NC(=O)CCc3c(C)nc4c(-c5ccc(F)cc5)c(C)nn4c3C)cc2)CC1	4	20	29	146*	19	104	132	24	108
CC1(C)CC(=O)/C(=C(/O)Cc2ccccc2)C(=NCCc2ccccc2)C1	27	-1	-2	98	14	128*	104	-1	108
Cc1ccc(C(=O)OCC(=O)NCc2ccc(F)cc2)o1	8	.	6	.	0	.	.	.	.
Cc1ccc(CNC(=O)CN2C(C)CCCC2C)cc1 (centres undefined)	0	-15	4	62*[inhibitor]	10	56*[inhibitor]	104	4	102
CCCCNC(=S)N(C)/N=C/c1ccc(OCC(=O)Nc2c(C)cc(C)cc2C)c(OC)c1	4	-1	4	98	-5	129*	107	0	104
CCN(CC)CCn1c(NCc2ccco2)nc2ccccc21	-9	-1	12	101	8	85	.	.	.
COCCNC(=O)Nc1ccc2nc(-c3cccs3)c(-c3cccs3)nc2c1	14	-3	-3	67*[inhibitor]	-2	92	67	-18	90
O=C(N/N=C/c1cc(Cl)cc(Cl)c1O)c1ccncc1	1	-3	-27	102	15	102	.	.	.
CCc1nc2ccccc2c(=O)n1NC(=O)c1c(O)c2ccccc2[nH]c1=O	-2	-6	2	86	4	89	.	.	.
COc1cccc(N=c2oc3ccc(OC)cc3cc2-c2nc3ccccc3[nH]2)c1	-18	-1	-25	91	11	102	.	.	.
Cc1ccc2c(c1)S/C(=C\c1cccc[n+]1C)N2CCO	-4	1	-39	102	16	97	.	.	.
CC(C)C[C@H](NC(=O)c1[nH]cnc1C(=O)N[C@@H](C)c1ccccc1)C(=O)OCc1ccccc1	32	1	-38	1.0*[inhibitor]	-5	1.0*[inhibitor]	102	-2	105
Oc1c(Br)cc(Br)cc1CNc1ccccn1	-10	-4	11	98	-2	94	.	.	.
Nc1nc(SCC(=O)Nc2ccc([N+](=O)[O-])cc2)[nH]c(=O)c1NC(=O)c1ccc(Br)cc1	4	8	-16	103	-6	99	.	.	.
CCOC(=O)c1c(CSc2ccc(CC)cc2)oc2ccc(O)c(CN(C)C)c12	19	36*	43	153*	17	112	166	38	109
CCCCN(CC)CCNC(=O)c1nn(-c2ccc(OC)cc2)c(=O)c2c1c1ccccc1n2C	-3	16	22	144*	-40	107	134	25	111
N#Cc1c(Nc2ccccc2)c(/C=N/NCCO)c[nH]c1=O	-4	-2	1	99	3	101	.	.	.
COc1cccc(Cn2nc3c4cc(F)ccc4n(Cc4ccc(F)cc4)cc-3c2=O)c1	5	-3	0	93	1	92	.	.	.
COc1ccc(C[C@H]2CN3C(=NC[C@@H]3Cc3ccc(O)cc3)N2C[C@H](C)NC(=O)CCC2CCCCC2)cc1	18	17	41	141*	-1	115	131	12	89
CCOC(=O)c1sc(NC(=O)COC(=O)C(CCSC)NC(C)=O)nc1C (centres undefined)	5	-2	15	78	-1	61*[inhibitor]	98	-9	93
SMILES	Apaf-1 inh	MEKK2 mut-MEK5	UBC13 inh	MEKK2wt PB1 HTS	PREPL inhibitor	MEKK3 PB1 HTS	MEKK2wt confirm	MEKK2mut confirm	MEKK3 confirm
COc1cccc(CNCC(O)(c2ccc(Cl)cc2)c2ccc(Cl)cc2)c1	5	7	12	158*	3	111	118	5	98
CCOC(=O)C1CCN(CC(O)COc2ccc(C(C)(C)CC)cc2)CC1 (centres undefined)	5	-21	18	0.0*[inhibitor]	-6	2.0*[inhibitor]	124	13	110
O=C(CSc1cccc[n+]1[O-])Nc1ccc2c(c1)OCO2	-7	-12	-8	71	-1	71*[inhibitor]	102	-1	101
c1cncc(CSc2nnc3ccc(-c4cccs4)nn23)c1	4	1	15	100	3	99	.	.	.
COP(=O)(OC)c1nc(-c2ccc(C)cc2)oc1N1CCCCC1	12	-2	4	96	5	97	.	.	.
Cc1oc(/C=N/NC(=O)CC2(C)OCCO2)cc1Br	-8	2	-3	111	3	132*	107	6	106
CC/C(=C\c1oc2cc3ccccc3cc2[n+]1CC)Nc1ccccc1	29	464*	12	389*	15	135*	92	-88*[inhibitor]	81
C#CCOCCOCCOCCNc1nc(N2CCN(C(=O)CCCCCCCCCCNC(=O)Cn3cc(C[C@@H](C)O)nn3)CC2)nc(N2CCN(C(=O)CCCCCCCCCCNC(=O)[C@H](CCCCN)n3cc(CCCC(=O)O)nn3)CC2)n1	28	.	44	.	18	.	.	.	.
COC(=O)[C@H](Cc1ccccc1)NC(=O)NCc1cccs1	-7	13	-4	105	18	104	.	.	.
CS(=O)(=O)N(CC(=O)NCc1ccccc1)C1CCCCC1	-9	3	3	105	2	103	.	.	.
CCN[C@H]1CN(CCCOC)S(=O)(=O)c2sc(S(N)(=O)=O)cc21	3	.	0	.	6	.	.	.	.
